Test results from ChEMBL document CHEMBL4842351, “Synthesis and evaluation of novel and potent protease activated receptor 4 (PAR4) antagonists based on a quinazolin-4(3H)-one scaffold” (Eur J Med Chem, 2021).

Tests used:
[1] = biological target: T1, Proteinase-activated receptor 4 (Homo sapiens) (UniProt Q96RI0); assay: Antagonist activity at PAR4 in human platelet-rich plasma assessed as inhibition of PAR4 AP AYPGKF-NH2-induced platelet aggregation at 0.2 uM by photo-turbidimetry assay relative to control; type: functional
T1 sequence (whole entry): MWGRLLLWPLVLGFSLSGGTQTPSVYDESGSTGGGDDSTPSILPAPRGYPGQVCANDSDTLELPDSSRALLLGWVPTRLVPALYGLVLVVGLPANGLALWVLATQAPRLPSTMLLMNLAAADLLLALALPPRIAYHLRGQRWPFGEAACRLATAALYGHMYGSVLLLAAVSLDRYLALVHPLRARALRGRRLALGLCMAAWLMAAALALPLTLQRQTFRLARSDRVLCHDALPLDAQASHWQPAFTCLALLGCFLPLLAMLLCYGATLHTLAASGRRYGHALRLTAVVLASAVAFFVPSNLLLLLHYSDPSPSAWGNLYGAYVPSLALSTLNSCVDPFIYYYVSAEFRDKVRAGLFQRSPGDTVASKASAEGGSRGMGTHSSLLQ
In short: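 Human PRP from donated blood, spun at 160×g for 15 min, then adjusted to 3×10⁸/mL with PPP (2000×g, 15 min). Compound or saline vehicle preincubated with PRP for 5 min at 37 °C. Aggregation induced by AYPGKF-NH₂; maximal aggregation measured by light transmittance for 5 min. Percent inhibition at a single point; IC50 from ≥5 concentrations by curve fitting.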

[2] = biological target: T2, Proteinase-activated receptor 4 (Homo sapiens, UniProt Q96RI0); assay: Antagonist activity at human PAR4 expressed in Ga15-HEK293 cells assessed as reduction in PAR4 AP AYPGKF-NH2-induced cytosolic calcium incubated for 24 hrs by FLIPR - calcium mobilization assay; type: functional, cell-based
T2 sequence (Q96RI0 whole entry): T1 sequence (whole entry)
In short: (§1)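 HEK293/Gα15 cells stably expressing human PAR1, PAR2 or PAR4, seeded at 45,000 cells/well and grown for 24 h at 37 °C, 5% CO₂. Cells loaded with calcium dye for 60 min at 37 °C in the dark. Compounds diluted from DMSO in HBSS and preincubated in the dark at room temperature. Agonists: SFFLRR (PAR1), 2-furoyl-LIGRLO-NH₂ (PAR2), AYPGKF-NH₂ (PAR4). Fluorescence read on FLIPR; 10-point half-log curves; mean of ≥2 determinations.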

[3] = biological target: T3, Proteinase-activated receptor 1 (Homo sapiens, UniProt P25116); assay: Antagonist activity at human PAR1 expressed in Ga15-HEK293 cells assessed as reduction in PAR1 AP SFFLRR-NH2-induced cytosolic calcium incubated for 24 hrs by FLIPR - calcium mobilization assay; type: functional, cell-based; in short: as §1
T3 sequence (P25116 whole entry): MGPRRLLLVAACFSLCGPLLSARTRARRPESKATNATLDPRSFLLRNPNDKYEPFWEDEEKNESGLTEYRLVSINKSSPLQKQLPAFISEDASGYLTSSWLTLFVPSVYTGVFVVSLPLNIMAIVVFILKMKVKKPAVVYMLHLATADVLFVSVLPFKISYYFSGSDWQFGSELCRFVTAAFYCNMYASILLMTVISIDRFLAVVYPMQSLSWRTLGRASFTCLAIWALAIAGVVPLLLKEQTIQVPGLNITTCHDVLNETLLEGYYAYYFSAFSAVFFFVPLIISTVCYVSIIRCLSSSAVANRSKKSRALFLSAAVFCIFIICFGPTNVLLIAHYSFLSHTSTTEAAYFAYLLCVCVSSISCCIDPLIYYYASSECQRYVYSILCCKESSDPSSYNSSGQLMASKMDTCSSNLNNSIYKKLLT

[4] = biological target: T4, Proteinase-activated receptor 2 (Homo sapiens, UniProt P55085); assay: Antagonist activity at human PAR2 expressed in Ga15-HEK293 cells assessed as reduction in PAR2 AP 2-furoyl-LIGRLO-NH2-induced cytosolic calcium incubated for 24 hrs by FLIPR - calcium mobilization assay; type: functional, cell-based; in short: as §1
T4 sequence (P55085 whole entry): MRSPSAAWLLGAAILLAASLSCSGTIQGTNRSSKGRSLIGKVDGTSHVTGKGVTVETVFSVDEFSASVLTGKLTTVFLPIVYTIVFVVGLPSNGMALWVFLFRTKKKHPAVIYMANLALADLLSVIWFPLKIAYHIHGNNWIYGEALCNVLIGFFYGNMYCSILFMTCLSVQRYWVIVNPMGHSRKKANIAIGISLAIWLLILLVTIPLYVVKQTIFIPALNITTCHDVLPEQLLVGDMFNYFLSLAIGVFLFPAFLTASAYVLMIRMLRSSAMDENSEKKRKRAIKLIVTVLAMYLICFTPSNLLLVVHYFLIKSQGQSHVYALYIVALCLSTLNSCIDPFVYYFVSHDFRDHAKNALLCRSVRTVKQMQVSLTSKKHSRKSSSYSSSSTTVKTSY

Row | inhibition ([1]; filed as antagonist) | inhibition [1] | Compound | other results
1 | – | 15.1% | CCOCn1cnc2c(-c3nc4c(s3)CCCC4)cc(C)cc2c1=O | –
2 | – | 18.7% | COc1cc(F)c2nc(-c3cccc4c(=O)n(C)cnc34)sc2c1 | –
3 | – | 19.8% | Cn1cnc2c(-c3nc4c(s3)CCCC4)cccc2c1=O | –
4 | – | 17% | Cc1cc(-c2nc3c(s2)CCCC3)c2nc(C)n(C)c(=O)c2c1 | –
5 | – | 6.5% | Cc1cc(-c2ccc(F)cc2O)c2ncn(C)c(=O)c2c1 | –
6 | – | 26.8% | CCn1cnc2c(-c3nc4c(s3)CCCC4)cc(C)cc2c1=O | –
7 | – | 21.3% | Cc1cc(-c2nc3c(Cl)cc(Cl)cc3s2)c2ncn(C)c(=O)c2c1 | –
8 | 41.6% | – | Cc1cc(-c2nc3c(s2)CCCC3)c2nc[nH]c(=O)c2c1 | –
9 | – | 7.1% | Cc1cc(-c2nccs2)c2ncn(C)c(=O)c2c1 | –
10 | 92.8% | – | CCc1cc(-c2nc3c(Cl)cc(OC)cc3s2)c2ncn(C)c(=O)c2c1 | IC50 [2]: 6.8 nM; IC50 [3]: > 3160 nM; IC50 [4]: > 1000 nM
11 | – | 35.7% | COCn1cnc2c(-c3nc4c(s3)CCCC4)cc(C)cc2c1=O | –
12 | 9.3% | – | CCCCc1cc(-c2nc3c(s2)CCCC3)c2ncn(CC)c(=O)c2c1 | –

The remaining lines, values behind:

Row | Compound | inhibition ([1]; filed as antagonist) | inhibition [1] | other results
13 | CCOCn1cnc2c(-c3nc4c(Cl)cc(OC)cc4s3)cc(C)cc2c1=O | 91.2% | – | –
14 | CCn1cnc2c(-c3nc4c(F)cc(OC)cc4s3)cc(C)cc2c1=O | – | 18.8% | –
15 | COc1cc(Cl)c2nc(-c3cc(C)cc4c(=O)n(C(C)C)cnc34)sc2c1 | – | 15.2% | –
16 | Cc1cc(-c2nc3c(Cl)cc(OCCNS(=O)(=O)c4ccc(Cl)cc4Cl)cc3s2)c2ncn(C)c(=O)c2c1 | 47.1% | – | –
17 | CCCCc1cc(-c2nc3c(Cl)cc(OC)cc3s2)c2ncn(C)c(=O)c2c1 | 47.6% | – | –
18 | COc1cc(F)c2nc(-c3cc(C)cc4c(=O)n(C(C)C)cnc34)sc2c1 | – | 10.2% | –
19 | Cc1cc(-c2nc3c(Cl)cc(OCCNS(=O)(=O)c4ccc(Cl)cc4)cc3s2)c2ncn(C)c(=O)c2c1 | – | 32.3% | –
20 | Cc1cc(-c2nc3c(Cl)cc(OCCNC(=O)OC(C)(C)C)cc3s2)c2ncn(C)c(=O)c2c1 | 54.1% | – | –
21 | COc1cc(Cl)c2nc(-c3cc(C)cc4c(=O)n(C)c(C)nc34)sc2c1 | – | 39.8% | –
